In ChEMBL document CHEMBL1122824, “Synthesis and biological properties of (carboxyalkyl)amino-substituted bicyclic lactam inhibitors of angiotensin converting enzyme” (J Med Chem, 1985) one finds IC50 and Systolic blood pressure data, which are given here for nine compounds.

Assay [1] addresses T1, Angiotensin-converting enzyme (Oryctolagus cuniculus, UniProt P12822).
T1 sequence (P12822 whole entry): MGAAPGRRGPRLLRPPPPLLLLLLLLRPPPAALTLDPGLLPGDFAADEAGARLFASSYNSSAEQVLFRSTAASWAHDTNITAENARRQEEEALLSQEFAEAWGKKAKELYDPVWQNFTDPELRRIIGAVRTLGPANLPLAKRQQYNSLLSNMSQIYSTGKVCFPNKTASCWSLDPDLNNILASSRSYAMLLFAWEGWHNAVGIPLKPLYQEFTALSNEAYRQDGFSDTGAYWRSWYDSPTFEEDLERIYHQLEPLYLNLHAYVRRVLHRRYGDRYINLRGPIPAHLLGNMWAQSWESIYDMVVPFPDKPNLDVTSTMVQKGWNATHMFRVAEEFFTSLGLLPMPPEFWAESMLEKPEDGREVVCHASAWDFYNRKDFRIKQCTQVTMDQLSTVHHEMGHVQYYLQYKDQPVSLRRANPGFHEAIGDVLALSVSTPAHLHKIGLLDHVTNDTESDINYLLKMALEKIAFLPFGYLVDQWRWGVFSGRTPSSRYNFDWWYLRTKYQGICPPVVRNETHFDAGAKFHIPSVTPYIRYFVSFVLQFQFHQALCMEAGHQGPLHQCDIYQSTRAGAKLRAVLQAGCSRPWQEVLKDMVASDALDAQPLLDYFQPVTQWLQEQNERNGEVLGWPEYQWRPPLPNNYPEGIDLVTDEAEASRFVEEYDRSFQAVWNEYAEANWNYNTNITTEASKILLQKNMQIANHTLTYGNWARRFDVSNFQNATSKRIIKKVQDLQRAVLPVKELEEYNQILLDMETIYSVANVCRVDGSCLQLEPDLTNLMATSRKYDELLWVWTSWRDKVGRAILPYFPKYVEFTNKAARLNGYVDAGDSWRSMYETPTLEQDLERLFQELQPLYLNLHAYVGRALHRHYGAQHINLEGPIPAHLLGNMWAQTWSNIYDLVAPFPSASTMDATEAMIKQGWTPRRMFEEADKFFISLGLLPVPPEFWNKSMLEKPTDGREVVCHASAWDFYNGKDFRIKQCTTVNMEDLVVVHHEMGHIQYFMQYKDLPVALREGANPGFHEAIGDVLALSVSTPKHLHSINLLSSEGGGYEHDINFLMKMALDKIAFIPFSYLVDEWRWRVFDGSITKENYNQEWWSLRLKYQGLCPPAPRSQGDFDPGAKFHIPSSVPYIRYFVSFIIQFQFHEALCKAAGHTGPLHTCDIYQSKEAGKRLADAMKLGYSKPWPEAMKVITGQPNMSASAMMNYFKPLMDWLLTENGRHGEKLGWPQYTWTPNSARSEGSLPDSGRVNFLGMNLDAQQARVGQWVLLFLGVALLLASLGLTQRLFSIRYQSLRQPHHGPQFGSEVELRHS
Nature of the assay: Inhibition of Angiotensin I converting enzyme.

The subject of assay [2] is Rattus norvegicus. Nature of the assay: Effects of oral dosing (10 mg/kg) on systolic blood pressure in spontaneously hypertensive rats, day 4,at 2 hr. In kind it is functional, Artery. An outline of the steps: (§1)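 Spontaneously hypertensive rats, 6 per group, were dosed orally once daily for 4 days at 0.1, 1.0 or 10 mg/kg. Systolic pressure was recorded before the first dose and at 2 and 24 h after each daily dose. Values are group mean ±SE with change from predose.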

The subject of assay [3] is Rattus norvegicus. Nature of the assay: Effects of oral dosing (1 mg/kg) on systolic blood pressure in spontaneously hypertensive rats, day 1,at 24 hr. In kind it is functional, Artery. A digest of the protocol: as §1
Assay [4] concerns Rattus norvegicus. The assay is described as follows: Effects of oral dosing (1 mg/kg) on systolic blood pressure in spontaneously hypertensive rats, day 1,at 2 hr. In kind it is functional, Artery. An outline of the steps: as §1
In assay [5] the test system is Rattus norvegicus. The assay is described as follows: Effects of oral dosing (1 mg/kg) on systolic blood pressure in spontaneously hypertensive rats, day 2,at 24 hr. The class given is functional, Artery. A digest of the protocol: as §1
The subject of assay [6] is Rattus norvegicus. The assay is described as follows: Effects of oral dosing (1 mg/kg) on systolic blood pressure in spontaneously hypertensive rats, day 2,at 2 hr. In kind it is functional, Artery. A digest of the protocol:
as §1

Assay [7] relates to Rattus norvegicus. Nature of the assay: Effects of oral dosing (1 mg/kg) on systolic blood pressure in spontaneously hypertensive rats, day 3,at 24 hr. In kind it is functional, Artery. An outline of the steps: as §1
The subject of assay [8] is Rattus norvegicus. Nature of the assay: Effects of oral dosing (1 mg/kg) on systolic blood pressure in spontaneously hypertensive rats, day 3,at 2 hr. The class given is functional, Artery. A digest of the protocol:
as §1

The subject of assay [9] is Rattus norvegicus. Nature of the assay: Effects of oral dosing (1 mg/kg) on systolic blood pressure in spontaneously hypertensive rats, day 4,at 24 hr. In kind it is functional, Artery. An outline of the steps: as §1
The test system of assay [10] is Rattus norvegicus. The assay is described as follows: Effects of oral dosing (1 mg/kg) on systolic blood pressure in spontaneously hypertensive rats, day 4,at 2 hr. The class given is functional, Artery. An outline of the steps: as §1
The species entered for assay [11] is Rattus norvegicus. Nature of the assay: Predose systolic blood pressure in spontaneously hypertensive rats. In kind it is functional, Artery. A digest of the protocol:
as §1

In assay [12] the test system is Rattus norvegicus. Nature of the assay: Effects of oral dosing (10 mg/kg) on systolic blood pressure in spontaneously hypertensive rats, day 1,at 24 hr. In kind it is functional, Artery. An outline of the steps:
as §1

For assay [13], the system named is Rattus norvegicus. Nature of the assay: Effects of oral dosing (10 mg/kg) on systolic blood pressure in spontaneously hypertensive rats, day 1,at 2 hr. In kind it is functional, Artery. An outline of the steps:
as §1

Assay [14] concerns Rattus norvegicus. Nature of the assay: Effects of oral dosing (10 mg/kg) on systolic blood pressure in spontaneously hypertensive rats, day 2,at 24 hr. In kind it is functional, Artery. A digest of the protocol:
as §1

In assay [15] the test system is Rattus norvegicus. The assay is described as follows: Effects of oral dosing (10 mg/kg) on systolic blood pressure in spontaneously hypertensive rats, day 2,at 2 hr. The class given is functional, Artery. An outline of the steps:
as §1

In assay [16] the test system is Rattus norvegicus. Nature of the assay: Effects of oral dosing (10 mg/kg) on systolic blood pressure in spontaneously hypertensive rats, day 3,at 24 hr. In kind it is functional, Artery. An outline of the steps:
as §1

In assay [17] the test system is Rattus norvegicus. The assay is described as follows: Effects of oral dosing (10 mg/kg) on systolic blood pressure in spontaneously hypertensive rats, day 3,at 2 hr. In kind it is functional, Artery. An outline of the steps:
as §1

Assay [18] has as its system Rattus norvegicus. The assay is described as follows: Effects of oral dosing (10 mg/kg) on systolic blood pressure in spontaneously hypertensive rats, day 4,at 24 hr. In kind it is functional, Artery. A digest of the protocol:
as §1

The subject of assay [19] is Rattus norvegicus. The assay is described as follows: Effects of oral dosing (0.1 mg/kg) on systolic blood pressure in spontaneously hypertensive rats, day 1,at 24 hr. In kind it is functional, Artery. An outline of the steps: as §1
Assay [20] relates to Rattus norvegicus. Nature of the assay: Effects of oral dosing (0.1 mg/kg) on systolic blood pressure in spontaneously hypertensive rats, day 1,at 2 hr. In kind it is functional, Artery. An outline of the steps:
as §1

Assay [21] relates to Rattus norvegicus. The assay is described as follows: Effects of oral dosing (0.1 mg/kg) on systolic blood pressure in spontaneously hypertensive rats, day 2,at 24 hr. The class given is functional, Artery. A digest of the protocol:
as §1

The test system of assay [22] is Rattus norvegicus. The assay is described as follows: Effects of oral dosing (0.1 mg/kg) on systolic blood pressure in spontaneously hypertensive rats, day 2,at 2 hr. The class given is functional, Artery. An outline of the steps:
as §1

Assay [23] deals with Rattus norvegicus. Nature of the assay: Effects of oral dosing (0.1 mg/kg) on systolic blood pressure in spontaneously hypertensive rats, day 3,at 24 hr. In kind it is functional, Artery. An outline of the steps:
as §1

Assay [24] relates to Rattus norvegicus. The assay is described as follows: Effects of oral dosing (0.1 mg/kg) on systolic blood pressure in spontaneously hypertensive rats, day 3,at 2 hr. The class given is functional, Artery. A digest of the protocol:
as §1

Assay [25] concerns Rattus norvegicus. The assay is described as follows: Effects of oral dosing (0.1 mg/kg) on systolic blood pressure in spontaneously hypertensive rats, day 4,at 2 hr. The class given is functional, Artery. An outline of the steps:
as §1

Assay [26] deals with Rattus norvegicus. Nature of the assay: Effects of oral dosing (0.1 mg/kg) on systolic blood pressure in spontaneously hypertensive rats, day 4,at 24 hr. The class given is functional, Artery. A digest of the protocol:
as §1

SMILES strings stand for the structures. Several values for one entry are separate records, joined by “and”; a condition that tells them apart may be missing. Identical values can stand only once.

`O=C(O)CN1C(=O)[C@@H](N[C@@H](CCc2ccccc2)C(=O)O)CCc2ccccc21` (stereo in doubt; 4b) registered a half-inhibitory concentration (IC50) in assay [1] of 2.8 nM. This counts as single-digit nanomolar.
Still for that read-out and setting: the result for `O=C(O)CN1C(=O)[C@H](N[C@@H](CCc2ccccc2)C(=O)O)CCCc2ccccc21` reads 62 nM.
As for `CCOC(=O)[C@H](CCc1ccccc1)N[C@H]1CCc2ccccc2N(CC(=O)O)C1=O.Cl` [BENAZEPRIL HYDROCHLORIDE], the Systolic blood pressure in the assay with Rattus norvegicus [2] came out at 130.8 mmHg; in the assay with Rattus norvegicus [3], 185.8 mmHg; in the assay on Rattus norvegicus [4] it was 185.7 mmHg; in the assay with Rattus norvegicus [5], 168.7 mmHg; in the assay on Rattus norvegicus [6], 182.8 mmHg; in the assay with Rattus norvegicus [7] it was 177.3 mmHg. In addition, the Systolic blood pressure is 166.5 mmHg with Rattus norvegicus [8]; 180.2 mmHg in the assay with Rattus norvegicus [9]; 171.3 mmHg with Rattus norvegicus [10]; 193.6 mmHg and 200 mmHg and 198 mmHg in the assay listed under Rattus norvegicus [11]; 167.5 mmHg with Rattus norvegicus [12]; 162.2 mmHg in the assay on Rattus norvegicus [13]. The Systolic blood pressure stood at 147.3 mmHg with Rattus norvegicus [14]; 146 mmHg in the assay with Rattus norvegicus [15]; 150.2 mmHg in the assay on Rattus norvegicus [16]; 131 mmHg with Rattus norvegicus [17]; 150 mmHg with Rattus norvegicus [18]; 186 mmHg in the assay on Rattus norvegicus [19]. The Systolic blood pressure in the assay on Rattus norvegicus [20] is 193.8 mmHg; in the assay on Rattus norvegicus [21], 169.8 mmHg; in the assay with Rattus norvegicus [22], 195.8 mmHg; in the assay on Rattus norvegicus [23] it was 172.4 mmHg; in the assay with Rattus norvegicus [24] it was 176.2 mmHg; in the assay on Rattus norvegicus [25], 182.8 mmHg. For the same compound, the Systolic blood pressure in the assay with Rattus norvegicus [26] was 176 mmHg.
In assay [1], `O=C(O)CN1C(=O)[C@H](N[C@@H](CCc2ccccc2)C(=O)O)Cc2ccccc21` yielded an IC50 of 5100 nM.
As to `O=C(O)CN1C(=O)[C@@H](N[C@@H](CCc2ccccc2)C(=O)O)CCc2ccccc21` (stereo in doubt; 4f), in [1], the IC50 stood at 58 nM. Compared with the last compound, the IC50 is about 88-fold lower.
Consider `O=C(O)CN1C(=O)[C@@H](N[C@@H](CCc2ccccc2)C(=O)O)CCc2ccccc21` (stereo in doubt; 4e), for which the IC50 in assay [1] stood at 5.2 nM.
Still for that read-out and setting: with `O=C(O)CN1C(=O)[C@@H](N[C@@H](CCc2ccccc2)C(=O)O)CCCc2ccccc21` the figure was 4 nM; with `O=C(O)CN1C(=O)[C@@H](N[C@@H](CCc2ccccc2)C(=O)O)Cc2ccccc21`, 610 nM and 1200 nM.
With `CCOC(=O)[C@H](CCc1ccccc1)N[C@@H](C)C(=O)N1CCC[C@H]1C(=O)O`, the Systolic blood pressure with Rattus norvegicus [2] was 135.5 mmHg; in the assay with Rattus norvegicus [3] it was 169.5 mmHg; in the assay with Rattus norvegicus [4], 160 mmHg; in the assay on Rattus norvegicus [5], 168.7 mmHg; in the assay with Rattus norvegicus [6] it was 158.7 mmHg; in the assay on Rattus norvegicus [7], 160 mmHg. The Systolic blood pressure in the assay with Rattus norvegicus [8] is 146.7 mmHg; in the assay on Rattus norvegicus [9] it was 160.8 mmHg; with Rattus norvegicus [10], 145 mmHg; in the assay filed under Rattus norvegicus [11], 197.7 mmHg and 186.8 mmHg and 199 mmHg; in the assay with Rattus norvegicus [12] it was 168.3 mmHg; with Rattus norvegicus [13], 152.5 mmHg. In addition, the Systolic blood pressure in the assay with Rattus norvegicus [14] was determined as 163 mmHg; in the assay with Rattus norvegicus [15], 138.5 mmHg; in the assay on Rattus norvegicus [16], 174 mmHg; in the assay on Rattus norvegicus [17], 124.5 mmHg; in the assay on Rattus norvegicus [18], 159.8 mmHg; in the assay on Rattus norvegicus [19], 175.8 mmHg. Further, the Systolic blood pressure with Rattus norvegicus [20] stood at 197.5 mmHg; in the assay with Rattus norvegicus [21], 173.7 mmHg; in the assay on Rattus norvegicus [22], 172 mmHg; in the assay with Rattus norvegicus [23], 173.5 mmHg; in the assay on Rattus norvegicus [24], 175.7 mmHg; in the assay on Rattus norvegicus [25], 168 mmHg. Further, the Systolic blood pressure with Rattus norvegicus [26] is recorded as 204 mmHg.
